Test results published in publication PMC4408243 (Biochimica et biophysica acta, 2015).
Residue numbers refer to the chain shown, from its start. Values joined by “and” are separate entries in the source; they are usually repeats but may differ in a detail not shown here. Identical values can stand only once. Marks after values point to notes of the source that are not given here.

What was measured:
human WT FABP1 = target: T1, human WT FABP1 (Homo sapiens, UniProt P07148); assay: Isothermal titration calorimetry; assay type: binding
T1 sequence (P07148 1-127): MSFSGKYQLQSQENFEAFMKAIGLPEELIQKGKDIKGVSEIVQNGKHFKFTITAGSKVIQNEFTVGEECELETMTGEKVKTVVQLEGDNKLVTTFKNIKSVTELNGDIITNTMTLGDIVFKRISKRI

human T94A variant FABP1 = target: T2, human T94A variant FABP1 (Homo sapiens, UniProt P07148, T94A); assay: Isothermal titration calorimetry; assay type: binding
T2 sequence (P07148 1-127 T94A): T1 sequence (P07148 1-127) with T94A

rat FABP1 [1] = target: T3, rat FABP1 (Rattus norvegicus, UniProt P02692); assay: Isothermal titration calorimetry; assay type: binding
T3 sequence (P02692 1-127): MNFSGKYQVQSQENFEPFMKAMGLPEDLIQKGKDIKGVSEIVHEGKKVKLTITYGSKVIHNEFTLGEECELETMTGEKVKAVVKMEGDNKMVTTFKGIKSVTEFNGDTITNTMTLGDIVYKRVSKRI

[2] = aqueous; cited from earlier work
rat FABP1 [3] = target: T3, rat FABP1; assay: NBD-cholesterol fluorescence binding assay
How it was run: (§1)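 Recombinant FABP1 was titrated into NBD-cholesterol held at 20 nM, below its critical micellar concentration; human proteins ran 0–3.6 μM. Excitation was 490 nm and emission spectra were taken at 515–600 nm, 24°C. Emission maxima came from spectral analysis. Kd and Bmax were obtained by fitting the binding curve to a hyperbola. Data are mean ± SE, n = 3–5.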

human WT FABP1 T94T = target: T4, human WT FABP1 T94T (Homo sapiens, UniProt P07148); assay: NBD-cholesterol fluorescence binding assay
T4 sequence (P07148 1-127): T1 sequence (P07148 1-127)
How it was run: as §1

human FABP1 T94A variant = target: T5, human FABP1 T94A variant (Homo sapiens, UniProt P07148, T94A); assay: NBD-cholesterol fluorescence binding assay
T5 sequence (P07148 1-127 T94A): T1 sequence (P07148 1-127) with T94A
How it was run: as §1

[4] = NBD-cholesterol 20nM bound to protein, excitation 490 nm, 24°C
[5] = NBD-cholesterol 20nM, FABP1 0–3.6 μM, hyperbola fit
[6] = NBD-cholesterol 20nM, FABP1 0–3.6 μM, hyperbola fit, 24°C

CC(C)CCC[C@@H](C)[C@H]1CC[C@H]2[C@@H]3CC=C4C[C@@H](O)CC[C@]4(C)[C@H]3CC[C@]12C [cholesterol]
Kd (human WT FABP1): 1300 ± 400 nM
TΔS (human WT FABP1; ITC, 25 °C, pH 8.0): 5.02 ± 0.48 kcal/mol
n, binding stoichiometry (human WT FABP1; ITC, 25 °C, pH 8.0): 0.8 ± 0.2 mol/mol
ΔG, Gibbs free energy change (human WT FABP1; ITC, 25 °C, pH 8.0): -9.08 ± 0.72 kcal/mol
ΔH, enthalpy change (human WT FABP1; ITC, 25 °C, pH 8.0): -4.06 ± 0.48 kcal/mol
Kd (human T94A variant FABP1): 500 ± 100 nM
TΔS (human T94A variant FABP1; ITC, 25 °C, pH 8.0): 5.26 ± 0.24 kcal/mol
n, binding stoichiometry (human T94A variant FABP1; ITC, 25 °C, pH 8.0): 0.7 ± 0.2 mol/mol
ΔG, Gibbs free energy change (human T94A variant FABP1; ITC, 25 °C, pH 8.0): -10.8 ± 0.72 kcal/mol
ΔH, enthalpy change (human T94A variant FABP1; ITC, 25 °C, pH 8.0): −23 ± 4 ^b kJ/mol
fold higher cholesterol-binding affinity than WT FABP1 T94T (human T94A variant FABP1; NBD-cholesterol fluorescence and cholesterol ITC binding assays): 3 fold
Kd (rat FABP1 [1]): 600 ± 200 nM
TΔS (rat FABP1 [1]; ITC, 25 °C, pH 8.0): 5.98 ± 0.72 kcal/mol
n, binding stoichiometry (rat FABP1 [1]; ITC, 25 °C, pH 8.0): 0.9 ± 0.1 mol/mol
ΔG, Gibbs free energy change (rat FABP1 [1]; ITC, 25 °C, pH 8.0): -9.8 ± 0.48 kcal/mol
ΔH, enthalpy change (rat FABP1 [1]; ITC, 25 °C, pH 8.0): -3.59 ± 0.24 kcal/mol
critical micellar concentration [2]: ~30 nM

C[C@H](CNc1ccc([N+](=O)[O-])c2nonc12)[C@H]1CC[C@H]2[C@@H]3CC=C4C[C@@H](O)CC[C@]4(C)[C@H]3CC[C@]12C [NBD-cholesterol, 22-(N-(7-nitrobenz-2-oxa-1,3-diazol-4-yl)-amino)-23, 24-bisnor-5-cholen-3β-ol]
Emission max (rat FABP1 [3]; [4]): 540.7 ± 0.7 nm
Bmax (fluorescence intensity at saturation) (rat FABP1 [3]; [5]): 68.2 ± 7.1 A.U.
Kd (rat FABP1 [3]; [6]): 480 ± 120 nM
Emission max (human WT FABP1 T94T; [4]): 544 nm and 543.9 ± 0.5 ^d nm
Bmax (fluorescence intensity at saturation) (human WT FABP1 T94T; [5]): 72.4 ± 7.7 A.U.
Kd (human WT FABP1 T94T; [6]): 1770 ± 430 nM
blue shift of emission maximum, bound versus aqueous buffer (human WT FABP1 T94T; normalized spectra): ~21 nm
fold higher affinity for NBD-cholesterol than WT (human FABP1 T94A variant): more than 3 fold
fold lower Kd than WT FABP1 T94T (human FABP1 T94A variant): 3.5 fold
maximal fluorescence intensity lower than when bound to WT FABP1 T94T (human FABP1 T94A variant): ~40%
shift of maximum emission, T94A variant compared to WT FABP1 T94T (human FABP1 T94A variant): 5 nm
Emission max (human FABP1 T94A variant; [4]): 549 nm and 548.9 ± 1.0 ^d, ^e nm
Bmax (fluorescence intensity at saturation) (human FABP1 T94A variant; [5]): 43.4 ± 3.3 ^d, ^e A.U.
Kd (human FABP1 T94A variant; [6]): 510 ± 150 nM
